Laboratory results: ChEMBL document CHEMBL4393692, “Thiazolidinone/thiazole based hybrids - New class of antitrypanosomal agents” (Eur J Med Chem, 2019)
Blank lines part the entries; values can stand above or below the compound they belong to. Activity calls are given as the source filed them. The calls are words filed in the database; no cut-off is given here.

Key:
[1] = test system: Trypanosoma brucei brucei; experiment: Antitrypanosomal activity against bloodstream form of Trypanosoma brucei brucei 90-13 reduction in parasite growth after 72 hrs by resazurin dye based fluorescence assay; assay type: functional, organism-based; conditions: 90-13, 72 h
Procedure, shortened: (§1)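 Bloodstream parasites cultured in HMI9 with 10% FCS at 37°C under 5% CO2. Log-phase cells harvested at 3000xg, plated at 10^5 cells/ml with dilutions from 10 down to 0.625 µg/ml (DMSO stocks) for 72 h. Resazurin added at 45 µM final, fluorescence read after a further 4 h. Inhibition vs DMSO control. IC50 from dose-response curve, mean ± SD of three independent experiments.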

[2] = test system: Trypanosoma brucei brucei; experiment: Antitrypanosomal activity against bloodstream form of Trypanosoma brucei brucei 90-13 assessed as reduction in parasite growth at 10 ug/ml after 72 hrs by resazurin dye based fluorescence assay relative to control; assay type: functional; conditions: 90-13, 72 h
Procedure, shortened: (§2)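 Bloodstream forms grown in HMI9 + 10% FCS, 37°C, 5% CO2. Log-phase cells harvested at 3000xg and seeded at 10^5 cells/ml, exposed to test substance from DMSO stock at a single screening level of 10 or 1 µg/mL for 72 h. Resazurin added (final 45 µM), 4 h more, then fluorescence read. Growth inhibition expressed against DMSO control.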

[3] = test system: Trypanosoma brucei brucei; experiment: Antitrypanosomal activity against bloodstream form of Trypanosoma brucei brucei 90-13 reduction in parasite growth at 1 ug/ml after 72 hrs by resazurin dye based fluorescence assay relative to control; assay type: functional; conditions: for inhibition at 1 µg/mL: 90-13, 72 h; procedure, shortened: as §2
[4] = Acute toxicity in ip dosed mouse by Litchfield-Wilcoxon method; assay type: organism-based; conditions: in vivo
Procedure, shortened: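 White male mice of 23-25 g; compounds dissolved in 0.9% NaCl saline with 1-2 drops Tween-80, stock prepared immediately before use. Single intraperitoneal injection at increasing doses within 100–1000 mg/kg, 4 or 5 dose levels with 6 animals per dose. LD50 derived by the Litchfield-Wilcoxon method.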

[5] = test system: Trypanosoma brucei gambiense; experiment: Antitrypanosomal activity against bloodstream form of Trypanosoma brucei gambiense Feo reduction in parasite growth after 72 hrs by resazurin dye based fluorescence assay; assay type: functional, organism-based; procedure, shortened: as §1
[6] = Cytotoxicity against human AB943 cells assessed as reduction in cell viability after 5 days resazurin dye based fluorescence assay; conditions: 120 h
Procedure, shortened: (§3)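 Human primary fibroblasts grown in RPMI with 25 mM HEPES pH 7.3 and 10% FCS, 37°C, 5% CO2. After trypsinisation, seeded at 5000 cells/well and incubated 24 h. Then washed and exposed to two-fold drug dilutions, final DMSO below 1%, for 5 days. Resazurin added, fluorescence read (ex 530/em 590 nm) after 4 h. Growth inhibition vs DMSO control. SI = IC50 fibroblast / IC50 T. b. gambiense.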

[7] = Selectivity index, ratio of IC50 for human AB943 cells to IC50 of bloodstream form of Trypanosoma brucei gambiense Feo; assay type: toxicity; conditions: read-out: Ratio IC50; procedure, shortened: as §3

SMILES: O=C(CC1S\C(=N/N=C/C=C/c2ccccc2)NC1=O)c1ccc2c(c1)CCCC2 (configuration not stated)
inhibition at 10 µg/mL [2]: 53.2% | inhibition at 1 µg/mL [3]: 7.69%

SMILES: COc1cc(/C=N/N=C2\SC(CC(=O)c3ccc(F)cc3)C(=O)N2c2ccc(O)cc2)ccc1OCC(=O)O (configuration not stated)
inhibition at 10 µg/mL [2]: 14.5% | inhibition at 1 µg/mL [3]: 15.1%

SMILES: O=C(O)CC1SC(N/N=C/C=C/c2ccccc2[N+](=O)[O-])=NC1=O (configuration not stated)
inhibition at 10 µg/mL [2]: 24.9% | inhibition at 1 µg/mL [3]: 3.28%

SMILES: O=C(O)CC1S/C(=N\N=C\c2c(-c3ccccc3)[nH]c3ccccc23)NC1=O (configuration not stated)
LD50 [4]: 240 mg/kg

SMILES: O=C(CC1S\C(=N/N=C/C=C/c2ccccc2)N(c2ccc(O)cc2)C1=O)Nc1ccc(F)cc1 (configuration not stated)
inhibition at 10 µg/mL [2]: -8.23% | inhibition at 1 µg/mL [3]: 1.18%

SMILES: O=C(CC1S/C(=N\N=C2CCCCC2)NC1=O)c1ccc(F)cc1 (configuration not stated)
inhibition at 10 µg/mL [2]: 98.5% | inhibition at 1 µg/mL [3]: 8.16%

SMILES: CC12CCC(C/C1=N/N=C1/NC(=O)C(CC(=O)c3ccc(F)cc3)S1)C2(C)C (configuration not stated)
inhibition at 10 µg/mL [2]: 42% | inhibition at 1 µg/mL [3]: 36.1%

SMILES: CC1S/C(=N\N=C\c2c(-c3ccccc3)[nH]c3ccccc23)NC1=O (configuration not stated)
IC50 [5]: 0.21 µM | IC50 [6]: 28.1 µM | selectivity ratio [7]: 130 | LD50 [4]: 220 mg/kg

SMILES: O=C(O)CCCNC(=O)CC1S/C(=N\N=C\c2ccco2)NC1=O (configuration not stated)
inhibition at 10 µg/mL [2]: 10% | inhibition at 1 µg/mL [3]: 0.06%

SMILES: O=C(O)CC1S/C(=N\N=C\c2c(-c3ccc(Cl)cc3)[nH]c3ccccc23)NC1=O (configuration not stated)
LD50 [4]: 290 mg/kg

SMILES: CC12CCC(C/C1=N/N=C1/NC(=O)C(CC(=O)Nc3ccc(Br)cc3)S1)C2(C)C (configuration not stated)
inhibition at 10 µg/mL [2]: 97% | inhibition [3]: inactive

SMILES: O=C(CC1S/C(=N\N=C2CCCCC2)NC1=O)Nc1ccc([N+](=O)[O-])cc1 (configuration not stated)
inhibition at 10 µg/mL [2]: 44.9% | inhibition [3]: inactive

SMILES: O=C1CS/C(=N\N=C\c2c(-c3ccc(Cl)cc3)[nH]c3ccccc23)N1
IC50 [5]: 3.93 µM | LD50 [4]: 270 mg/kg

SMILES: O=C(CC1S\C(=N/N=C/C=C/c2ccccc2)N(Cc2ccco2)C1=O)Nc1cccc(C(F)(F)F)c1 (configuration not stated)
inhibition at 10 µg/mL [2]: 98.9% | inhibition at 1 µg/mL [3]: 5.06%

SMILES: O=C(O)CC1S\C(=N/N=C/C(Cl)=C/c2ccc([N+](=O)[O-])cc2)N(c2ccc(O)cc2)C1=O (configuration not stated)
inhibition at 10 µg/mL [2]: 25% | inhibition at 1 µg/mL [3]: -1.57%

SMILES: O=C(CC1S\C(=N/N=C/C=C/c2ccccc2)NC1=O)Nc1ccc([N+](=O)[O-])cc1 (configuration not stated)
inhibition at 10 µg/mL [2]: 56.1% | inhibition [3]: inactive

SMILES: O=C(CC1S\C(=N/N=C/C=C/c2ccccc2)NC1=O)c1ccc(F)cc1 (configuration not stated)
inhibition at 10 µg/mL [2]: 57.3% | inhibition at 1 µg/mL [3]: 38.7%

SMILES: O=C(CC1S/C(=N\N=C2CCCCC2)NC1=O)Nc1ccc(F)cc1 (configuration not stated)
inhibition at 10 µg/mL [2]: -4.66% | inhibition at 1 µg/mL [3]: -4.65%

SMILES: C=CCN1C(=O)C(CC(=O)c2ccc(F)cc2)S/C1=N\N=C\c1ccccc1 (configuration not stated)
inhibition at 10 µg/mL [2]: 14.7% | inhibition at 1 µg/mL [3]: 11.1%

SMILES: Cc1ccc(NC(=O)CC2S/C(=N\N=C3\CC4CCC3(C)C4(C)C)NC2=O)cc1 (configuration not stated)
inhibition at 10 µg/mL [2]: 30% | inhibition at 1 µg/mL [3]: 4.18%

SMILES: O=C(CC1S/C(=N\N=C\c2ccco2)NC1=O)c1ccc2c(c1)CCCC2 (configuration not stated)
inhibition at 10 µg/mL [2]: 10.9% | inhibition at 1 µg/mL [3]: 9.82%

SMILES: CC12CCC(C/C1=N/N=C1/NC(=O)C(CC(=O)Nc3ccc(Cl)cc3)S1)C2(C)C (configuration not stated)
inhibition at 10 µg/mL [2]: 97.8% | inhibition at 1 µg/mL [3]: 14.1%

SMILES: C=CCN1C(=O)C(CC(=O)c2ccc(F)cc2)S/C1=N\N=C\c1ccc(N(C)C)cc1 (configuration not stated)
inhibition at 10 µg/mL [2]: 14.7% | inhibition at 1 µg/mL [3]: 11.1%

Second part, led by results:

IC50 [1]: 9.16 µM
SMILES: O=C(CC1S/C(=N\N=C\c2c(-c3ccccc3)[nH]c3ccccc23)NC1=O)Nc1ccc(Cl)cc1 (configuration not stated)

IC50 [1]: 13.1 µM
SMILES: O=C(CC1S/C(=N\N=C\c2c(-c3ccccc3)[nH]c3ccccc23)NC1=O)c1ccc2c(c1)CCCC2 (configuration not stated)

IC50 [1]: 7.73 µM | IC50 [5]: 2.82 µM
SMILES: O=C(CC1S/C(=N\N=C\c2c(-c3ccccc3)[nH]c3ccccc23)NC1=O)c1ccccc1 (configuration not stated)

IC50 [1]: 0.17 µM
SMILES: O=C1N/C(=N/N=C/c2c(-c3ccccc3)[nH]c3ccccc23)SC1CCO (configuration not stated)

IC50 [5]: 0.66 µM
SMILES: CCOC(=O)c1s/c(=N\N=C\c2c(-c3ccc([N+](=O)[O-])cc3)[nH]c3ccccc23)n(-c2ccc(O)cc2)c1C
IC50 [6]: 82.9 µM | selectivity ratio [7]: 127

IC50 [1]: 7.86 µM
SMILES: O=C(CC1S/C(=N\N=C\c2c(-c3ccccc3)[nH]c3ccccc23)NC1=O)Nc1ccc(Br)cc1 (configuration not stated)

IC50 [5]: 1 µM
SMILES: CCc1nn2c(/C=N/N=C3\SC(CCOC(C)=O)C(=O)N3c3ccc(O)cc3)c(-c3ccc(Br)cc3)nc2s1 (configuration not stated)
IC50 [6]: 11.2 µM | selectivity ratio [7]: 11

IC50 [5]: 0.745 µM
SMILES: CCOC(=O)c1s/c(=N\N=C\c2c(-c3ccccc3)nc3sc(CC)nn23)n(-c2ccc(O)cc2)c1C
IC50 [6]: 51.5 µM | selectivity ratio [7]: 69

IC50 [5]: 1.49 µM
SMILES: O=C1N/C(=N/N=C/c2c(-c3ccc(Cl)cc3)[nH]c3ccccc23)SC1CCO (configuration not stated)
IC50 [6]: 8.96 µM | selectivity ratio [7]: 7

IC50 [5]: 0.476 µM
SMILES: CCc1nn2c(/C=N/N=c3\scc(-c4ccc(Br)cc4)n3-c3ccc(O)cc3)c(-c3ccc(Br)cc3)nc2s1
IC50 [6]: > 70 µM | selectivity ratio [7]: > 150

IC50 [1]: 2.39 µM | IC50 [5]: 4.64 µM
SMILES: CC1CS(=O)(=O)CCN1/N=C/c1ccc([N+](=O)[O-])o1 (configuration not stated) [NIFURTIMOX]
IC50 [6]: 65.1 µM | selectivity ratio [7]: 14

IC50 [5]: 0.53 µM
SMILES: CCOC(=O)c1sc(N/N=C/c2c(-c3ccc(Cl)cc3)[nH]c3ccccc23)nc1C
IC50 [6]: 20.5 µM | selectivity ratio [7]: 39

IC50 [5]: 5.7 µM
SMILES: C=CCSc1nn2c(/C=N/N=C3/NC(=O)C(CCOC(C)=O)S3)c(-c3ccccc3)nc2s1 (configuration not stated)
IC50 [6]: 19.2 µM | selectivity ratio [7]: 3

IC50 [1]: 10.6 µM
SMILES: O=C(CC1S/C(=N\N=C\c2c(-c3ccccc3)[nH]c3ccccc23)NC1=O)c1ccc(F)cc1 (configuration not stated)

IC50 [1]: 6.86 µM
SMILES: CCOC(=O)c1ccc(NC(=O)CC2S/C(=N\N=C\c3c(-c4ccccc4)[nH]c4ccccc34)NC2=O)cc1 (configuration not stated)

IC50 [5]: 0.639 µM
SMILES: CCOC(=O)c1s/c(=N\N=C\c2c(-c3ccc([N+](=O)[O-])cc3)nc3sc(CC)nn23)n(-c2ccc(O)cc2)c1C
IC50 [6]: > 80 µM | selectivity ratio [7]: > 130

IC50 [1]: 0.0014 µM | IC50 [5]: 0.0015 µM
SMILES: N=C(N)c1ccc(OCCCCCOc2ccc(C(=N)N)cc2)cc1 [PENTAMIDINE]
IC50 [6]: 23.2 µM

IC50 [1]: 34.8 µM
SMILES: O=C(O)CCNC(=O)CC1S/C(=N\N=C\c2c(-c3ccccc3)[nH]c3ccccc23)NC1=O (configuration not stated)

IC50 [5]: 0.38 µM
SMILES: CC(=O)OCCC1S/C(=N\N=C\c2c(-c3ccc(Cl)cc3)[nH]c3ccccc23)N(c2ccc(O)cc2)C1=O (configuration not stated)
IC50 [6]: > 90 µM | selectivity ratio [7]: > 240

IC50 [5]: 2.3 µM
SMILES: O=[N+]([O-])c1ccc(-c2[nH]c3ccccc3c2/C=N/Nc2nc(-c3ccc(Br)cc3)cs2)cc1
IC50 [6]: > 96.5 µM | selectivity ratio [7]: > 40

IC50 [5]: 0.631 µM
SMILES: C=CCSc1nn2c(/C=N/N=c3\sc(C(=O)OCC)c(C)n3-c3ccc(O)cc3)c(-c3ccccc3)nc2s1
IC50 [6]: > 80 µM | selectivity ratio [7]: > 130

IC50 [1]: 14 µM
SMILES: O=C(O)CCCCCNC(=O)CC1S/C(=N\N=C\c2c(-c3ccccc3)[nH]c3ccccc23)NC1=O (configuration not stated)

IC50 [5]: 0.51 µM
SMILES: CCc1nn2c(/C=N/N=c3\scc(-c4ccc([N+](=O)[O-])cc4)n3-c3ccc(O)cc3)c(-c3ccc(Br)cc3)nc2s1
IC50 [6]: > 70 µM | selectivity ratio [7]: > 150

IC50 [5]: 1.4 µM
SMILES: O=C1C(CCO)S/C(=N\N=C\c2c(-c3ccc(Cl)cc3)[nH]c3ccccc23)N1Cc1ccco1 (configuration not stated)
IC50 [6]: 6.23 µM | selectivity ratio [7]: 4
